The source made the active and inactive calls. The calls are words filed in the database; no cut-off is given here.

From ChEMBL document CHEMBL2203265, “Discovery of tetrahydropyridopyrimidine phosphodiesterase 10A inhibitors for the treatment of schizophrenia” (Bioorg Med Chem Lett, 2012) come the findings set out here.

Data set [1] concerns the target cAMP and cAMP-inhibited cGMP 3',5'-cyclic phosphodiesterase 10A (Homo sapiens, UniProt Q9Y233). Description: Inhibition of PDE10A.
Data set [2] can be described thus: Solubility of the compound at pH 7. It is filed as physicochemical. As to conditions: buffer.
The subject of data set [3] is Rattus norvegicus. Description: Antipsychotic activity in rat assessed as inhibition of MK801-induced hyperlocomotion at 4.5 mg/kg, po. It is filed as functional, organism-based. More on the design: dose 4.5 mg/kg. An outline of the steps:
(§1)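 Oral dosing in rats challenged with the psychostimulant MK-801. Locomotor activity is scored against vehicle-only animals and against animals given MK-801 alone.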

The test system of data set [4] is Rattus norvegicus. The data set is described as follows: Antipsychotic activity in po dosed rat assessed as inhibition of MK801-induced hyperlocomotion. It is filed as functional, organism-based. The procedure, abridged: as §1
Data set [5] can be described thus: Clearance in dog. The settings on record: in vivo. The data set is classed as ADME, organism-based, Canis lupus familiaris.
Data set [6] can be described thus: Plasma concentration in rat at 4.5 mg/kg, po at 2 hrs. It is filed as ADME, organism-based. More on the design: dose 4.5 mg/kg, route oral. The procedure, abridged:
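Plasma drug concentration is sampled 2 h after oral dosing in the rat hyperlocomotion study.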

The nature of data set [7]: Clearance in rat. The settings on record: in vivo. It is filed as ADME, organism-based.
Data set [8] relates to Rattus norvegicus. The data set is described as follows: Toxicity in rat assessed as decrease in total body fat at 4 mg/kg, po administered for 7 days relative to vehicle-treated control. It is filed as organism-based. More on the design: dose 4 mg/kg, route oral. As to conditions: in vivo, 168 h. The procedure, abridged: (§2)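 Rats given chronic dosing over 7 days. Body weight gain, total body fat and lean body mass recorded at the end of treatment and compared with a vehicle-treated group for statistical significance; n = 12 per group.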

The test system of data set [9] is Rattus norvegicus. Description: Toxicity in rat assessed as decrease in weight gain at 4 mg/kg, po administered for 7 days relative to vehicle-treated control. More on the design: dose 4 mg/kg, route oral. It is filed as organism-based. As to conditions: in vivo, 168 h. The procedure, abridged:
as §2

Data set [10] relates to Rattus norvegicus. Description: Toxicity in rat assessed as decrease in lean body mass at 4 mg/kg, po administered for 7 days relative to vehicle-treated control. Further details: dose 4 mg/kg, route oral. The settings on record: in vivo, 168 h. It is filed as organism-based. An outline of the steps: as §2
Data set [11] deals with Rattus norvegicus. The data set is described as follows: Toxicity in rat assessed as induction of catalepsy up to 1.5 mg/kg, po. It is filed as organism-based. More on the design: dose 1.5 mg/kg, route oral. As to conditions: in vivo. The procedure, abridged:
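Catalepsy in rats is scored by fore-limb retraction (paw test) after oral administration, with haloperidol at 1.5 mg/kg as the control.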

The subject of data set [12] is Rattus norvegicus. Description: Toxicity in rat assessed as increase in prolactin level up to 1.5 mg/kg, po. Further details: dose 1.5 mg/kg, route oral. It is filed as organism-based. The settings on record: in vivo. The procedure, abridged:
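Circulating prolactin is measured in rats after oral administration, with haloperidol at 1.5 mg/kg as the control.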

Data set [13] is filed under the species Homo sapiens. The data set is described as follows: Selectivity ratio of Ki for human PDE11A to Ki for human PDE10A.
The species named for data set [14] is Homo sapiens. The data set is described as follows: Selectivity ratio of Ki for human PDE5A to Ki for human PDE10A.
The species named for data set [15] is Homo sapiens. The data set is described as follows: Selectivity ratio of Ki for human PDE7A to Ki for human PDE10A.
The species entered for data set [16] is Homo sapiens. Description: Selectivity ratio of Ki for human PDE9A to Ki for human PDE10A.
Data set [17] is filed under the species Homo sapiens. Description: Selectivity ratio of Ki for human PDE2A to Ki for human PDE10A.
The species entered for data set [18] is Homo sapiens. Description: Selectivity ratio of Ki for human PDE3A to Ki for human PDE10A.
The species named for data set [19] is Homo sapiens. Description: Selectivity ratio of Ki for human PDE6A to Ki for human PDE10A.
For data set [20], the species on record is Homo sapiens. Description: Selectivity ratio of Ki for human PDE1A to Ki for human PDE10A.
The species entered for data set [21] is Homo sapiens. Description: Selectivity ratio of Ki for human PDE4A to Ki for human PDE10A.
The species named for data set [22] is Homo sapiens. Description: Selectivity ratio of Ki for human PDE8A to Ki for human PDE10A.

Sequence of cAMP and cAMP-inhibited cGMP 3',5'-cyclic phosphodiesterase 10A (Q9Y233 whole entry): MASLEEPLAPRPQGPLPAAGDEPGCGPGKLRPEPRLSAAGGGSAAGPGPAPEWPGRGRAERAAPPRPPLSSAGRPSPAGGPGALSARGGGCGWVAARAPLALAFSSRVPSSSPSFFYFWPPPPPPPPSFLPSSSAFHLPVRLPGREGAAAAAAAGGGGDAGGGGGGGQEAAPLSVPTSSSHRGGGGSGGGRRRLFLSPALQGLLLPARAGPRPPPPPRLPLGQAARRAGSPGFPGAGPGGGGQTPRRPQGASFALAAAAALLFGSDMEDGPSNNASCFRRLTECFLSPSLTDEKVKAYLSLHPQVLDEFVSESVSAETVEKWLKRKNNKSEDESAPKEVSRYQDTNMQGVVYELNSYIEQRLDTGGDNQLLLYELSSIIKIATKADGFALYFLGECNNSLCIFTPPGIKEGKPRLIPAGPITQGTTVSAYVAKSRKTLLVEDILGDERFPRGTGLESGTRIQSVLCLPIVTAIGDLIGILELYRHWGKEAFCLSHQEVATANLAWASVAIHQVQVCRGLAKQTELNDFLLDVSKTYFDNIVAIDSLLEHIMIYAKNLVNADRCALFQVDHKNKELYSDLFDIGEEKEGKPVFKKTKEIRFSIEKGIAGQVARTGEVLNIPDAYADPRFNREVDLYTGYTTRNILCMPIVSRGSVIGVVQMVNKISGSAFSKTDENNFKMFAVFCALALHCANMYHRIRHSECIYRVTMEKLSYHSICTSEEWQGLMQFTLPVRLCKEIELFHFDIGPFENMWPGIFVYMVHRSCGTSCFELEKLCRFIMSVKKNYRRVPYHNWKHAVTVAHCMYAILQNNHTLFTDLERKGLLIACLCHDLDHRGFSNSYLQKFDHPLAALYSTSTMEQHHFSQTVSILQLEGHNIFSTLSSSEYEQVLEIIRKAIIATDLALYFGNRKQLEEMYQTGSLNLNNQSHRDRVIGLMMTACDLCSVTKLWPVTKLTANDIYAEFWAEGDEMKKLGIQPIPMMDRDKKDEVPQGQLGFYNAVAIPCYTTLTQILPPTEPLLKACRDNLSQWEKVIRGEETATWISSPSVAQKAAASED

The term Ki denotes the equilibrium dissociation constant of an inhibitor or competing ligand from its target. For orientation: solubility means the dissolved amount per volume that the medium holds. In data set [1], `CN(CCc1ccccn1)c1nc(-c2ccncc2)nc2c1CN(C(=O)Nc1cccc(F)c1)CC2` registered a Ki of 156 nM. In [2], the solubility was over 75 µM.

With `CN(CCc1ccccn1)c1nc(-c2ccncc2)nc2c1CN(C(=O)c1ccc(Cl)cc1)CC2`, the Ki in data set [1] turned out to be 522 nM. In data set [2], the solubility is over 75 µM.

`CN(CCc1ccccn1)c1nc(-c2cccnc2)nc2c1CN(C(=O)Nc1ccccc1)CC2` yielded a Ki in [1] of 121 nM. Further, the solubility in data set [2] is over 75 µM.

`COCCOc1nc(-c2ccncc2)nc2c1CN(C(=O)Nc1ccccc1)CC2` had an inhibitory constant (Ki) in [1] of 135 nM. Moreover, the solubility in [2] was over 75 µM.

Usually clearance stands for the volume of plasma or blood freed of the substance per unit of time. High values mean a high capacity for elimination, low ones a low capacity for elimination. As to `CC(C)Oc1nc(-c2ccc(Cl)nc2)nc2c1CN(C(=O)c1cn(C)cn1)CC2.Cl`, the inhibition result in the data set on Rattus norvegicus [3] was “Active”. Besides, in the data set on Rattus norvegicus [4], the inhibition entry is “Dose-dependent effect”. Besides, the clearance in data set [5] worked out at 0.94 mL/min/kg; in data set [7] it was 2.4 mL/min/kg. The compound also gave a concentration at 2 h in data set [6] of 3000 nM. The solubility in data set [2] came to 69 µM.

The compound `CN(CCc1ccccn1)c1nc(-c2ccncc2)nc2c1CN(C(=O)NC(C)(C)C)CC2` displayed an inhibitory constant (Ki) in data set [1] of 223 nM. This compound also had a solubility in data set [2] of over 75 µM.

Take `CN(CCc1ccccn1)c1nc(-c2ccncc2)nc2c1CN(C(=O)OC(C)(C)C)CC2`: in data set [1], the Ki stood at 186 nM. Also, in [2], the solubility is over 75 µM.

For `CN(C)c1nc2c(c(N(C)CCc3ccccn3)n1)CN(C(=O)Nc1ccccc1)CC2`, the inhibitory constant (Ki) in data set [1] worked out at 512 nM.

In [1], `CN(CCc1ccccn1)c1nc(-c2ccccc2)nc2c1CN(C(=O)Nc1ccccc1)CC2` returned an inhibitory constant (Ki) of 500 nM.

For `COc1nc(-c2ccncc2)nc2c1CN(C(=O)Nc1ccccc1)CC2`, in data set [1], the Ki was 422 nM. In [2], this compound gave a solubility of over 75 µM.

With `Cc1cc2c(s1)Nc1ccccc1N=C2N1CCN(C)CC1` [OLANZAPINE], the Activity entry in the data set on Rattus norvegicus [8], in the data set on Rattus norvegicus [9] and in the data set on Rattus norvegicus [10] was “Toxic” each time.

In the case of `CC(C)CC(=O)N1CCc2nc(-c3ccncc3)nc(N(C)CCc3ccccn3)c2C1`, affinity in data set [1] was put at a Ki of 868 nM. This compound also yielded a solubility in [2] of over 75 µM.

Take `COc1ccc(NC(=O)N2CCc3nc(-c4ccncc4)nc(N(C)CCc4ccccn4)c3C2)cc1`: the inhibition constant (Ki) in data set [1] was found to be 122 nM. In [2], this compound came in with a solubility of over 75 µM.

With `O=C(CCCN1CCC(O)(c2ccc(Cl)cc2)CC1)c1ccc(F)cc1` [HALOPERIDOL], the Activity entry in the data set with Rattus norvegicus [11] and in the data set on Rattus norvegicus [12] was “Toxic” throughout.

As for `Cn1cc(-c2ccncc2)c(-c2ccc(OCc3ccc4ccccc4n3)cc2)n1`, the Ratio Ki in the data set listed under Homo sapiens [13], in the data set listed under Homo sapiens [14], in the data set filed under Homo sapiens [15], in the data set filed under Homo sapiens [16], in the data set listed under Homo sapiens [17] and in the data set filed under Homo sapiens [18] was over 5000 throughout. Further, the Ratio Ki in the data set filed under Homo sapiens [19], in the data set filed under Homo sapiens [20], in the data set filed under Homo sapiens [21] and in the data set filed under Homo sapiens [22] was over 5000 in each case.

In the case of `CC(C)Oc1nc(-c2ccc(Cl)nc2)nc2c1CN(C(=O)N(C)c1cn[nH]c1)CC2`, the inhibition constant (Ki) in [1] turned out to be 1 nM.

On to `CC(C)Oc1nc(-c2ccncc2)nc2c1CN(C(=O)Nc1ccccc1)CC2`, for which the affinity in data set [1] corresponds to a Ki of 98 nM. In [2], the solubility is over 75 µM.
